Data reported in ChEMBL document CHEMBL1153427, “1-Sulfonyl-4-acylpiperazines as selective cannabinoid-1 receptor (CB1R) inverse agonists for the treatment of obesity” (J Med Chem, 2009).

Tests used:
Cannabinoid receptor 1 [1] = biological target: T1, Cannabinoid receptor 1 (Homo sapiens, UniProt P21554); experiment: Displacement of [3H]CP-55940 from human recombinant CB1R expressed in CHO cells; assay type: cell-based
How it was run: (§1)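 Radioligand competition used 0.5 nM [³H]CP55940 with recombinant human CB1R-CHO or CB2R-CHO membranes. Bound and free ligand were separated by filtration, and IC₅₀ came from nonlinear curve fitting.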

Cannabinoid receptor 2 = Cannabinoid receptor 2 (Homo sapiens, UniProt P34972); experiment: Displacement of [3H]CP-55940 from human recombinant CB2R expressed in CHO cells; assay type: cell-based; how it was run: as §1
Cannabinoid receptor 2, sequence (P34972 whole entry): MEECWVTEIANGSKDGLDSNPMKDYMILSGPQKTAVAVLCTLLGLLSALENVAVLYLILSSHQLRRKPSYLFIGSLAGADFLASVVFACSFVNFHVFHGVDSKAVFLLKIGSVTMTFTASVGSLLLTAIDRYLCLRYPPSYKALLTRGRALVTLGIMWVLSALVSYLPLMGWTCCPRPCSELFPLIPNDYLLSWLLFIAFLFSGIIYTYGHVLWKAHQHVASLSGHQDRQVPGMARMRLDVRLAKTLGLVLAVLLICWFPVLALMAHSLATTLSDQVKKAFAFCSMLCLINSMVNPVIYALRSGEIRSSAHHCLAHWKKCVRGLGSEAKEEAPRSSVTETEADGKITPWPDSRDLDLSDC

Cannabinoid receptor 1 [2] = biological target: T1, Cannabinoid receptor 1; experiment: Inverse agonist activity at human recombinant CB1R expressed in CHO cells assessed as increase in forskolin-stimulated cAMP level; assay type: functional, cell-based
How it was run: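 Recombinant CB1R-CHO cells were incubated with test compound across a range of concentrations, plus forskolin and the phosphodiesterase inhibitor IBMX. Buffer was Earle's balanced salt solution with 5 mM MgCl₂, 10 mM HEPES pH 7.3 and 1 mg/mL BSA, for 30 min at room temperature, with cAMP read out.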

[3] = biological target: Voltage-gated inwardly rectifying potassium channel KCNH2 (Homo sapiens, UniProt Q12809); experiment: Inhibition of human ERG by MK-0499 binding assay
Voltage-gated inwardly rectifying potassium channel KCNH2, sequence (Q12809 whole entry): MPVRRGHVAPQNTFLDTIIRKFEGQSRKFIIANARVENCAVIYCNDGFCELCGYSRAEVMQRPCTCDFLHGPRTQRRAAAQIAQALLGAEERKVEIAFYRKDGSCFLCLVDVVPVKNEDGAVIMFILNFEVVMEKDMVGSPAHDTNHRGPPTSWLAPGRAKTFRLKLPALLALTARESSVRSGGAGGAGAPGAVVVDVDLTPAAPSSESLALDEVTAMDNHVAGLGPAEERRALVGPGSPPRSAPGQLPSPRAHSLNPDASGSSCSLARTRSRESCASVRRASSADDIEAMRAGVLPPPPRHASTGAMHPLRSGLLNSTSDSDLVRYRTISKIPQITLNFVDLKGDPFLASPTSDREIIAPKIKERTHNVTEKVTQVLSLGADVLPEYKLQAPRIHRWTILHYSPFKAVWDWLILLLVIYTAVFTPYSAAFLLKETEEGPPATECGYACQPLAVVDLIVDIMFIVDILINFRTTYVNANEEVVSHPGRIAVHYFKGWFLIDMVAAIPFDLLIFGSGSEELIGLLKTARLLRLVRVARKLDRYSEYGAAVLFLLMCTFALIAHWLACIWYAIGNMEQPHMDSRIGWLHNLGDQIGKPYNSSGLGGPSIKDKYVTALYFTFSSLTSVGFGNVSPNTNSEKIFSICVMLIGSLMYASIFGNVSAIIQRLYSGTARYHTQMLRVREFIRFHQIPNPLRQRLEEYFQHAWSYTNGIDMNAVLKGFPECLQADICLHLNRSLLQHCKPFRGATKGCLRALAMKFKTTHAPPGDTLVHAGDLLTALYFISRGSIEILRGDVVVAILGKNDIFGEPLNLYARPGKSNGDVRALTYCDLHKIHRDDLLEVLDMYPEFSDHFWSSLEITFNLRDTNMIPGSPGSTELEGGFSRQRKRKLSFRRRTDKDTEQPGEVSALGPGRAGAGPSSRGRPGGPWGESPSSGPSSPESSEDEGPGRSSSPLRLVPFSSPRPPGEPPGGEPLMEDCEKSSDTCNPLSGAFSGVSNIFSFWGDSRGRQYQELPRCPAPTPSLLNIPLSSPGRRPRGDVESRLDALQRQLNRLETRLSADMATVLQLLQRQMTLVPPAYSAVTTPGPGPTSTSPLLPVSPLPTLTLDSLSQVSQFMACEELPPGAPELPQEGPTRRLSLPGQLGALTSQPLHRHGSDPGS

T1 sequence (P21554 whole entry): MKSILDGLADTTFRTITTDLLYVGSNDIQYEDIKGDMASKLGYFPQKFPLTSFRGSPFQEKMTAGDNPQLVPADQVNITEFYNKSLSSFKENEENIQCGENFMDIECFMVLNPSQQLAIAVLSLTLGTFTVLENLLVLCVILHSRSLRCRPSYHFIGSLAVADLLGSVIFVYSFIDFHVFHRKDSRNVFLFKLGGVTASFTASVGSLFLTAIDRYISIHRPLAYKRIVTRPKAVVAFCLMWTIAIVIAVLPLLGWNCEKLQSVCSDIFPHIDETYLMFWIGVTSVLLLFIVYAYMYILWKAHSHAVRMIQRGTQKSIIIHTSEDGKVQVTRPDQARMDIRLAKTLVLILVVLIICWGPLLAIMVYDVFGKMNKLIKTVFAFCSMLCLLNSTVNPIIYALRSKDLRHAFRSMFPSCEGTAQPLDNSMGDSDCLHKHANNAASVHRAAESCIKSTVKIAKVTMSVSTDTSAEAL

SMILES	IC50 (Cannabinoid receptor 1 [1]) [µM]	IC50 (Cannabinoid receptor 2) [µM]	EC50 (Cannabinoid receptor 1 [2]) [µM]	IC50 [3] [µM]
O=C([C@@H]1C[C@H]1c1ccc(C(F)(F)F)cc1)N1CCN(S(=O)(=O)c2cc(-c3ncon3)cc(C(F)(F)F)c2)CC1	0.0003	> 10	–	–
O=C(Cc1ccccc1)N1CCN(S(=O)(=O)c2cc(Cl)cc(Cl)c2)CC1	0.8	–	0.002	–
O=C(CCc1ccc(C(F)(F)F)cc1)N1CCN(S(=O)(=O)c2cc(Cl)cc(Cl)c2)CC1	0.026	–	0.0005	–
O=C(Cc1ccccc1C(F)(F)F)N1CCN(S(=O)(=O)c2cc(Cl)cc(Cl)c2)CC1	0.47	–	0.0022	–
O=C(C1CCCCC1)N1CCN(S(=O)(=O)c2cccc(-c3ccccc3)c2)CC1	0.2	> 10	0.006	–
CCOC(=O)Oc1cc(C(F)(F)F)cc(S(=O)(=O)N2CCN(C(=O)[C@@H]3C[C@H]3c3ccc(C(F)(F)F)cc3)CC2)c1	0.008	–	–	–
O=C([C@@H]1C[C@H]1c1ccc(C(F)(F)F)cc1)N1CCN(S(=O)(=O)c2cc(C(F)(F)F)cc(C(F)(F)CO)c2)CC1	0.005	> 10	–	–
O=C([C@@H]1C[C@H]1c1ccc(C(F)(F)F)cc1)N1CCN(S(=O)(=O)c2cc(-c3n[nH]c(=O)[nH]3)cc(C(F)(F)F)c2)CC1	0.4	> 10	–	–
N#Cc1ccc(CC(=O)N2CCN(S(=O)(=O)c3cc(Cl)cc(Cl)c3)CC2)cc1	–	–	0.0005	–
O=C(C1CCCCC1)N1CCN(S(=O)(=O)c2cccc3ccccc23)CC1c1ccccc1 (stereo unspecified)	9	–	0.6	–
CC(C)Oc1cc(C(F)(F)F)cc(S(=O)(=O)N2CCN(C(=O)[C@@H]3C[C@H]3c3ccc(C(F)(F)F)cc3)CC2)c1	0.0003	–	–	–
O=C(C1CCCCC1)N1CCN(S(=O)(=O)c2cccc3ccccc23)CC1	0.095	> 10	0.0006	–
CC(C(=O)N1CCN(S(=O)(=O)c2cc(Cl)cc(Cl)c2)CC1)c1ccccc1 (racemic)	0.22	–	0.0003	–
O=C(Cc1ccc(C(F)(F)F)cc1)N1CCN(S(=O)(=O)c2cc(C(F)(F)F)cc(C(F)(F)F)c2)CC1	0.005	> 10	0.001	–
O=C(C1CCCCC1)N1C2CCC1CN(S(=O)(=O)c1cccc3ccccc13)C2	3.1	–	0.3	–
O=C([C@@H]1C[C@H]1c1ccc(C(F)(F)F)cc1)N1CCN(S(=O)(=O)c2cc(-n3cccn3)cc(C(F)(F)F)c2)CC1	0.0007	> 10	–	–
O=C([C@@H]1C[C@H]1c1ccc(C(F)(F)F)cc1)N1CCN(S(=O)(=O)c2cc(-n3nccn3)cc(C(F)(F)F)c2)CC1	0.0006	> 10	–	–
O=C(Cc1ccc(C(F)(F)F)cc1)N1CCN(S(=O)(=O)c2cc(Cl)cc(Cl)c2)CC1	0.016	–	0.0005	–
O=C([C@@H]1C[C@H]1c1ccc(C(F)(F)F)cc1)N1CCN(S(=O)(=O)c2cc(CCO)cc(C(F)(F)F)c2)CC1	0.004	> 10	–	0.9
COc1cc(C(F)(F)F)cc(S(=O)(=O)N2CCN(C(=O)[C@@H]3C[C@H]3c3ccc(C(F)(F)F)cc3)CC2)c1	0.0005	–	–	–
O=C([C@@H]1C[C@H]1c1ccc(C(F)(F)F)cc1)N1CCN(S(=O)(=O)c2cc(-n3ccnn3)cc(C(F)(F)F)c2)CC1	0.05	> 10	–	–
O=C([C@@H]1C[C@H]1c1ccc(C(F)(F)F)cc1)N1CCN(S(=O)(=O)c2cc(-c3c[nH]nn3)cc(C(F)(F)F)c2)CC1	0.003	> 10	–	–
O=C(Cc1ccc(C(F)(F)F)cc1)NC1CN(S(=O)(=O)c2cc(C(F)(F)F)cc(C(F)(F)F)c2)C1	> 10	–	> 10	–
O=C(C1CC1)N1CCN(S(=O)(=O)c2cc(Cl)cc(Cl)c2)CC1	0.78	–	0.005	–
O=C(Cc1ccc(C(F)(F)F)cc1)N1CCN(S(=O)(=O)c2cc(Br)cc(C(F)(F)F)c2)CC1	0.006	> 10	0.001	–
O=C(Cc1ccccn1)N1CCN(S(=O)(=O)c2cc(Cl)cc(Cl)c2)CC1	3	–	0.04	–
O=C(Cc1ccc(C(F)(F)F)cc1)N1CC(NS(=O)(=O)c2cc(C(F)(F)F)cc(C(F)(F)F)c2)C1	> 10	–	> 10	–
O=C(c1ccccc1)N1CCN(S(=O)(=O)c2cc(C(F)(F)F)cc(C(F)(F)F)c2)CC1	> 10	–	> 10	–
O=C(C1CCCCC1)N1CCN(S(=O)(=O)c2cccc(C(F)(F)F)c2)CC1	4.2	–	> 10	–
O=C(C1CCCCC1)N1CCN(S(=O)(=O)c2cccc3ccccc23)CC1C(F)(F)F (stereo unspecified)	0.29	–	0.0025	–
